# Measurements of several laboratories.
# Lines come from different studies, so protocols differ.
Structure (SMILES),organism,assay,test system,conditions,endpoint,value
CN(Cc1ccc(C2(C(F)(F)F)CC2)cc1)Cc1cccc2ccccc12,Trichophyton mentagrophytes,"microbial growth, disc diffusion",ATCC18748,"0.001 µg/mL, 72 h",inhibition zone,8.5 mm
O=C1C(NCCc2c[nH]c3ccccc23)=CC2=NCCc3c[nH]c1c32,Babesia divergens,"parasite growth, SYBR Green",,"60 h, blood stage",IC50,970 nM
Cc1c(C(N)=O)c(N)n(N)c(=O)c1C#N,Enterobacter cloacae,"microbial growth, well diffusion",ATCC23355,500 µg/mL,inhibition zone,21 mm
CN(Cc1ccc(C(C)(C)C)cc1)Cc1cccc2ccccc12,Trichophyton mentagrophytes,"microbial growth, disc diffusion",ATCC18748,"0.0005 µg/mL, 72 h",inhibition zone,14.5 mm
O=C1c2[nH]cc3c2C(=NCC3)c2c(-c3ccc(O)cc3)c[nH]c21,Babesia divergens,"parasite growth, SYBR Green",,"60 h, blood stage",IC50,614 nM
CC(=O)Oc1ccc(-c2c(C(N)=O)c(N)n(N)c(=O)c2C#N)cc1,Enterobacter cloacae,"microbial growth, well diffusion",ATCC23355,500 µg/mL,inhibition zone,12 mm
O=C1C(Br)=C(Br)C(=O)c2ccccc21,Trichophyton mentagrophytes,"microbial growth, broth dilution",ATCC9533,96 h,MIC,< 1.56 µg/mL
N#Cc1c(-c2ccc(Cl)cc2Cl)c(C(N)=O)c(N)n(N)c1=O,Enterobacter cloacae,"microbial growth, well diffusion",ATCC23355,500 µg/mL,inhibition zone,14 mm
COC1=CC2=[N+](C)CCc3c[nH]c(c32)C1=O,Babesia divergens,"parasite growth, SYBR Green",,"60 h, blood stage",IC50,1000 nM
